Our source for the Ki, Ratio Ki and Activity values is ChEMBL document CHEMBL1142938 (J Med Chem, 2007).

Broadly, the Ki is the dissociation constant of the complex between target and ligand, obtained from inhibition or displacement.

In one assay the target is Adenosine receptor A2a (Homo sapiens, UniProt P29274). Description: Displacement of [3H]NECA from human recombinant adenosine A2A receptor expressed in CHO cells. The format is cell-based. In a few lines:
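Competition binding with [3H]NECA at 30 nM on stably transfected CHO cells. Nonspecific binding defined with 1 mM theophylline. Dissociation constants (Ki) obtained by nonlinear curve fitting.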
(Displacement assays read how much labelled ligand stays bound in the presence of the test substance.)

The target in a further assay is T1, Adenosine receptor A1 (Homo sapiens, UniProt P30542).
T1 sequence (P30542 whole entry): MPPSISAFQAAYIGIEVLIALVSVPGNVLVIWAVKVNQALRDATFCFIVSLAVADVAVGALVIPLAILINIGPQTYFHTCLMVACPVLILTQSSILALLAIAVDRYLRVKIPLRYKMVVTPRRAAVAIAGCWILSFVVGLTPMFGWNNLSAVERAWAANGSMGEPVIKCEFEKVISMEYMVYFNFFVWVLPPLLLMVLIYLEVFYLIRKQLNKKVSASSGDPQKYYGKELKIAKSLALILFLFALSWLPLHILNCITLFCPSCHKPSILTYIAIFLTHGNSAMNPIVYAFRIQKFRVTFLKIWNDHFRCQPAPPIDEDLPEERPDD
Nature of the assay: Displacement of [3H]CCPA from human recombinant adenosine A1 receptor expressed in CHO cells. Type of assay: cell-based.

The target of assay [1] is Adenosine receptors; A2a & A3 (Homo sapiens) (UniProt P0DMS8+P29274). Nature of the assay: Selectivity for human adenosine A3 receptor over human adenosine A2A receptor. Type of assay: protein assay.
Assay [2] deals with Adenosine receptors; A1 & A3 (Homo sapiens) (UniProt P30542+P0DMS8). Description: Selectivity for human adenosine A3 receptor over human adenosine A1 receptor. Type of assay: protein assay.
The target in the next assay is T2, Adenosine receptor A3 (Homo sapiens, UniProt P0DMS8).
T2 sequence (P0DMS8 whole entry): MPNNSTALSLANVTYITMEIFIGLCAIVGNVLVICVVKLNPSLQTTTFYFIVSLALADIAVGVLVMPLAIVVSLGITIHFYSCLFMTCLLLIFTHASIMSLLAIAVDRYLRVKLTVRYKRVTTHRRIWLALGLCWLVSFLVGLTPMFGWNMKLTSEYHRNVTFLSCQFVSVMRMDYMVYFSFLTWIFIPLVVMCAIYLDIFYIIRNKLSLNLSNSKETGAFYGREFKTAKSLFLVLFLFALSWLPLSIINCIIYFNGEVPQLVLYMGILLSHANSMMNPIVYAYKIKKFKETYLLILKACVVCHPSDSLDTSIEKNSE
Nature of the assay: Displacement of [3H]NECA from human recombinant adenosine A3 receptor expressed in CHO cells. Type of assay: cell-based. In a few lines: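 [3H]NECA used at 10 nM as radioligand in competition experiments, stably transfected CHO cells. Nonspecific binding defined with 1 mM theophylline. Ki from nonlinear curve fitting.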

For assay [3], the target named is T3, Adenosine receptor A3 (Homo sapiens) (UniProt P0DMS8).
T3 sequence (whole entry): T2 sequence (P0DMS8 whole entry)
Nature of the assay: Activity at human adenosine A3 receptor assessed as inhibition of forskolin-stimulated cAMP production in CHO cells. Type of assay: functional, cell-based. Also noted: concentration or dose not given beside the values. On the technique in general: Changes in cAMP serve as a functional read-out for many G protein-coupled receptors.

Adenosine receptor A2a, sequence (P29274 whole entry): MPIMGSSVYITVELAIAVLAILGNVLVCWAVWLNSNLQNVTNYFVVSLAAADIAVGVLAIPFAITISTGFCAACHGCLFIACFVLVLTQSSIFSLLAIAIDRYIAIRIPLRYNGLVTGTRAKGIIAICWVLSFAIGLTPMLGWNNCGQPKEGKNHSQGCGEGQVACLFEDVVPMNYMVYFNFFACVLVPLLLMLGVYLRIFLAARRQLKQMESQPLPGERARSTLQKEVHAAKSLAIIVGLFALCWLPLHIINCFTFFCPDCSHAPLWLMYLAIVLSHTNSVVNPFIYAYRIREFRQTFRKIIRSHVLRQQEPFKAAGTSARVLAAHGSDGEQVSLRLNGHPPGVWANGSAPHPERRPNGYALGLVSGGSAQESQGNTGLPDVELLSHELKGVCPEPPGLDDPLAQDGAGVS

As to `CCCCCc1ccc(C#Cc2nc(NOC)c3ncn([C@@H]4O[C@H](C(=O)NC)[C@@H](O)[C@H]4O)c3n2)cc1`, the values for the Ki on Adenosine receptor A2a, at Adenosine receptor A1 and at Adenosine receptor A3 were 31.7 µM, 48100 nM and 55 nM, respectively. Also, the Ratio Ki in assay [1] stood at 576; in assay [2], 874.

For `CONc1nc(C#CCC(C)O)nc2c1ncn2[C@@H]1O[C@H](CO)[C@@H](O)[C@H]1O` (stereo partly drawn), the Ki on Adenosine receptor A2a came out at 0.758 µM; at Adenosine receptor A1, 95 nM; on Adenosine receptor A3, 5.4 nM. In addition, the Ratio Ki in assay [1] stood at 140; in assay [2], 18.

With `CCCCCc1ccc(C#Cc2nc(NOC)c3ncn([C@@H]4O[C@H](C(=O)NCC)[C@@H](O)[C@H]4O)c3n2)cc1`, the Ki was 27.1 µM on Adenosine receptor A2a, 4090 nM at Adenosine receptor A1 and 68 nM on Adenosine receptor A3. Moreover, the Ratio Ki in assay [1] was 399; in assay [2] it was 60.

`CONc1nc(C#Cc2ccncc2)nc2c1ncn2[C@@H]1O[C@H](CO)[C@@H](O)[C@H]1O`: the Ki at Adenosine receptor A2a came to 6.31 µM; at Adenosine receptor A1, 1190 nM; at Adenosine receptor A3 it was 6 nM. In addition, the values for the Ratio Ki in assay [1] and in assay [2] were 1100 and 198, respectively.

On to `CNC(=O)[C@H]1O[C@@H](n2cnc3c(NOC)nc(C#Cc4ccc(C(C)=O)cc4)nc32)[C@H](O)[C@@H]1O`, for which the Ki at Adenosine receptor A2a stood at 10.4 µM; at Adenosine receptor A1, 53800 nM; at Adenosine receptor A3, 2.5 nM. The Ratio Ki was determined as 4200 in assay [1] and 21500 in assay [2]. For the same compound, in assay [3], the Activity came to 41%.

Take `Nc1nc(C#Cc2ccccc2)nc2c1ncn2[C@@H]1O[C@H](CO)[C@@H](O)[C@H]1O`: the results for the Ratio Ki in assay [1] and in assay [2] were 23 and 24, respectively.

In the case of `CONc1nc(C#Cc2ccc(C)cc2)nc2c1ncn2[C@@H]1O[C@H](CO)[C@@H](O)[C@H]1O`, the Ki on Adenosine receptor A2a stood at 35.1 µM; on Adenosine receptor A1 it was 1380 nM; at Adenosine receptor A3, 5.9 nM. The Ratio Ki came to 6000 in assay [1] and 234 in assay [2].

Consider `CCNC(=O)[C@H]1O[C@@H](n2cnc3c(NOC)nc(I)nc32)[C@H](O)[C@@H]1O`, for which the figures for the Ki on Adenosine receptor A2a, on Adenosine receptor A1 and on Adenosine receptor A3 were 5.29 µM, 53 nM and 2.8 nM, respectively. The Ratio Ki was 1900 in assay [1] and 19 in assay [2].

For the compound `CNC(=O)[C@H]1O[C@@H](n2cnc3c(NOC)nc(C#Cc4ccc(C)cc4)nc32)[C@H](O)[C@@H]1O`, the Ki at Adenosine receptor A2a turned out to be 14.7 µM; at Adenosine receptor A3 it was 3.3 nM. Further, the Ratio Ki in assay [1] came out at 4500; in assay [2], 3600.

Regarding `CONc1nc(C#Cc2ccc(OC)cc2)nc2c1ncn2[C@@H]1O[C@H](CO)[C@@H](O)[C@H]1O`, the Ki amounted to 1.78 µM on Adenosine receptor A2a, 1870 nM at Adenosine receptor A1 and 4.3 nM on Adenosine receptor A3. For the same compound, the Ratio Ki is 414 in assay [1] and 435 in assay [2].

As for `CCNC(=O)[C@H]1O[C@@H](n2cnc3c(NOC)nc(C#Cc4ccc(C(C)=O)cc4)nc32)[C@H](O)[C@@H]1O`, the Ki at Adenosine receptor A2a turned out to be 4.21 µM; at Adenosine receptor A1 it was 1230 nM; at Adenosine receptor A3 it was 4 nM. Moreover, the Ratio Ki in assay [1] came to 1100; in assay [2], 307.

As to `CONc1nc(C#Cc2ccc(C(C)=O)cc2)nc2c1ncn2[C@@H]1O[C@H](CO)[C@@H](O)[C@H]1O`, the Ki on Adenosine receptor A2a is 2.68 µM; on Adenosine receptor A1 it was 1280 nM; on Adenosine receptor A3, 3 nM. Further, the Ratio Ki in assay [1] worked out at 893; in assay [2], 427. Besides, in assay [3], the Activity stood at 81%.

With `CNC(=O)[C@H]1O[C@@H](n2cnc3c(NOC)nc(I)nc32)[C@H](O)[C@@H]1O`, the values for the Ki on Adenosine receptor A2a, at Adenosine receptor A1 and on Adenosine receptor A3 were 12.1 µM, 153 nM and 1.7 nM, respectively. The Ratio Ki in assay [1] was determined as 7100; in assay [2], 90.

On to `CONc1nc(C#CCCCC#N)nc2c1ncn2[C@@H]1O[C@H](CO)[C@@H](O)[C@H]1O`, for which the Ki was found to be 1.82 µM on Adenosine receptor A2a, 282 nM at Adenosine receptor A1 and 4.1 nM on Adenosine receptor A3. The Ratio Ki in assay [1] was 444; in assay [2], 69.

In the case of `CCNC(=O)[C@H]1O[C@@H](n2cnc3c(NOC)nc(C#Cc4ccc(C)cc4)nc32)[C@H](O)[C@@H]1O`, the Ki was 4.6 µM on Adenosine receptor A2a, 1420 nM at Adenosine receptor A1 and 6.8 nM on Adenosine receptor A3. For the same compound, the Ratio Ki in assay [1] stood at 676; in assay [2], 209.

For `CONc1nc(C#Cc2cccc(C(F)(F)F)c2)nc2c1ncn2[C@@H]1O[C@H](CO)[C@@H](O)[C@H]1O`, the Ki amounted to 8.27 µM on Adenosine receptor A2a, 2450 nM on Adenosine receptor A1 and 23 nM on Adenosine receptor A3. For the same compound, the Ratio Ki in assay [1] was found to be 360; in assay [2] it was 106.

For `CCNC(=O)[C@H]1O[C@@H](n2cnc3c(NOC)nc(C#Cc4ccccn4)nc32)[C@H](O)[C@@H]1O`, the Ki at Adenosine receptor A2a came out at 6.46 µM; at Adenosine receptor A1, 175 nM; on Adenosine receptor A3 it was 1.6 nM. Also, the Ratio Ki came to 4000 in assay [1] and 109 in assay [2].

`CCNC(=O)[C@H]1O[C@@H](n2cnc3c(NOC)nc(C#Cc4ccc(F)cc4)nc32)[C@H](O)[C@@H]1O`: the figures for the Ki on Adenosine receptor A2a, at Adenosine receptor A1 and at Adenosine receptor A3 were 6.29 µM, 1880 nM and 3.2 nM, respectively. Moreover, the figures for the Ratio Ki in assay [1] and in assay [2] were 2000 and 587, respectively.

As for `CONc1nc(C#Cc2ccc(CC#N)cc2)nc2c1ncn2[C@@H]1O[C@H](CO)[C@@H](O)[C@H]1O`, the Ki is 3.08 µM at Adenosine receptor A2a, 766 nM at Adenosine receptor A1 and 3.7 nM on Adenosine receptor A3. Further, the Ratio Ki in assay [1] came to 832; in assay [2] it was 207.

For the compound `C#Cc1nc(NOC)c2ncn([C@@H]3O[C@H](CO)[C@@H](O)[C@H]3O)c2n1`, the Ki at Adenosine receptor A2a amounted to 3.14 µM; at Adenosine receptor A1, 25 nM; at Adenosine receptor A3 it was 23 nM. Further, the results for the Ratio Ki in assay [1] and in assay [2] were 136 and 1, respectively.

On to `CCCCC#Cc1nc(NOC)c2ncn([C@@H]3O[C@H](CO)[C@@H](O)[C@H]3O)c2n1`, for which the Ki at Adenosine receptor A2a was found to be 0.267 µM; at Adenosine receptor A1, 97 nM; at Adenosine receptor A3 it was 2.8 nM. For the same compound, the Ratio Ki in assay [1] amounted to 95; in assay [2] it was 35.

In the case of `CCNC(=O)[C@H]1O[C@@H](n2cnc3c(N)nc(C#Cc4ccccc4)nc32)[C@H](O)[C@@H]1O`, the Ratio Ki in assay [1] came out at 100; in assay [2] it was 90.

Regarding `CNC(=O)[C@H]1O[C@@H](n2cnc3c(NOC)nc(C#Cc4ccc(F)cc4)nc32)[C@H](O)[C@@H]1O`, the Ki at Adenosine receptor A2a was determined as 18.7 µM; on Adenosine receptor A1, 3000 nM; at Adenosine receptor A3, 1.9 nM. For the same compound, the values for the Ratio Ki in assay [1] and in assay [2] were 9800 and 1600, respectively.

For the compound `CCCCCc1ccc(C#Cc2nc(NOC)c3ncn([C@@H]4O[C@H](CO)[C@@H](O)[C@H]4O)c3n2)cc1`, the values for the Ki at Adenosine receptor A2a, at Adenosine receptor A1 and on Adenosine receptor A3 were 6.52 µM, 730 nM and 39 nM, respectively. Moreover, the results for the Ratio Ki in assay [1] and in assay [2] were 167 and 19, respectively.

`CCNC(=O)[C@H]1O[C@@H](n2cnc3c(NOC)nc(C#Cc4ccccc4)nc32)[C@H](O)[C@@H]1O`: the Ki on Adenosine receptor A1 came out at 1880 nM; on Adenosine receptor A3, 3.5 nM. In addition, in assay [3], the Activity was 35%.

As for `CONc1nc(C#Cc2ccc(C(N)=O)cc2)nc2c1ncn2[C@@H]1O[C@H](CO)[C@@H](O)[C@H]1O`, the Ki on Adenosine receptor A2a came to 3.13 µM; at Adenosine receptor A1 it was 901 nM; on Adenosine receptor A3, 5.2 nM. Also, the Ratio Ki in assay [1] came to 602; in assay [2], 173.

As for `CONc1nc(C#Cc2ccc(F)cc2)nc2c1ncn2[C@@H]1O[C@H](CO)[C@@H](O)[C@H]1O`, the Ki worked out at 3.96 µM on Adenosine receptor A2a, 2790 nM on Adenosine receptor A1 and 4.4 nM at Adenosine receptor A3. Also, the results for the Ratio Ki in assay [1] and in assay [2] were 900 and 634, respectively.

Turning to `CONc1nc(I)nc2c1ncn2[C@@H]1O[C@H](CO)[C@@H](O)[C@H]1O`, the figures for the Ki at Adenosine receptor A2a, at Adenosine receptor A1 and on Adenosine receptor A3 were 12.4 µM, 58 nM and 7.4 nM, respectively. For the same compound, the Ratio Ki in assay [1] came out at 1700; in assay [2], 8.

Regarding `CONc1nc(C#C[Si](C)(C)C)nc2c1ncn2[C@@H]1O[C@H](CO)[C@@H](O)[C@H]1O`, the inhibition constant Ki at Adenosine receptor A2a worked out at 5.74 µM; on Adenosine receptor A1, 22 nM; at Adenosine receptor A3, 13 nM. Further, the Ratio Ki in assay [1] turned out to be 441; in assay [2] it was 1.7.

`CONc1nc(C#Cc2cccnc2)nc2c1ncn2[C@@H]1O[C@H](CO)[C@@H](O)[C@H]1O`: the Ki at Adenosine receptor A2a amounted to 12.5 µM; on Adenosine receptor A1, 255 nM; on Adenosine receptor A3, 7.9 nM. In addition, the Ratio Ki in assay [1] is 1600; in assay [2], 32.
